Activity calls are given as the source filed them. The rule behind the calls is not given here.
Key:
Mus musculus [1] = assay: Toxicity against KKAy mouse assessed as creatinine level at 10 mg/kg/day, po for 14 days (reference value: 0.2 mg/dl); format: organism-based; set-up: route oral; conditions: in vivo, 336 h
Rattus norvegicus [2] = assay: Hepatotoxicity in Sprague-Dawley rat at 30 mg/kg/day, po for 28 days; format: toxicity, organism-based; set-up: route oral; conditions: in vivo, 672 h
Outline: (§1)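 Male and female SD rats, four weeks old on arrival, two per cage. Oral 30 mg/kg/day or vehicle (1% ethanol/0.5% CMC in water, 5 mL/kg) for 28 days, body weight recorded daily. After overnight fasting and isoflurane anaesthesia, liver, brain, kidney, spleen and testis were weighed, and serum was collected (2000g, 10 min, 4 °C) for blood chemistry.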

Mus musculus [3] = assay: Toxicity against KKAy mouse assessed as plasma gammaGTP level at 10 mg/kg/day, po for 14 days (reference value: 5.8 +/- 0.6 IU); format: organism-based; set-up: route oral; conditions: in vivo, 336 h
Mus musculus [4] = assay: Toxicity in ICR mouse assessed as increase in blood triglyceride level at 30 mg/kg/day, po for 7 days; format: organism-based; set-up: route oral; conditions: in vivo, 168 h
Outline: (§2)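 Male ICR mice, 6−7 weeks old, four per cage, grouped by body weight. Oral 30 mg/kg or vehicle (1% ethanol/0.5% CMC in water, 10 mL/kg) once daily for 7 days, body weight recorded daily. After overnight fasting, mice were weighed under ether, and liver was removed and weighed. Serum was analysed on a dry-chemistry analyser for TG, TCHO, ALP, CRE, BUN and other markers. n = 7−23, ANOVA.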

Mus musculus [5] = assay: Toxicity in ICR mouse assessed as development of hepatomegaly at 30 mg/kg/day, po for 7 days; format: organism-based; set-up: route oral; conditions: in vivo, 168 h; outline: as §2
[6] = biological target: T1, Oxysterols receptor LXR-alpha (Homo sapiens) (UniProt Q13133); assay: Transactivation of LXRalpha (unknown origin) by luciferase reporter gene assay relative to carba-T0901317
T1 sequence (whole entry): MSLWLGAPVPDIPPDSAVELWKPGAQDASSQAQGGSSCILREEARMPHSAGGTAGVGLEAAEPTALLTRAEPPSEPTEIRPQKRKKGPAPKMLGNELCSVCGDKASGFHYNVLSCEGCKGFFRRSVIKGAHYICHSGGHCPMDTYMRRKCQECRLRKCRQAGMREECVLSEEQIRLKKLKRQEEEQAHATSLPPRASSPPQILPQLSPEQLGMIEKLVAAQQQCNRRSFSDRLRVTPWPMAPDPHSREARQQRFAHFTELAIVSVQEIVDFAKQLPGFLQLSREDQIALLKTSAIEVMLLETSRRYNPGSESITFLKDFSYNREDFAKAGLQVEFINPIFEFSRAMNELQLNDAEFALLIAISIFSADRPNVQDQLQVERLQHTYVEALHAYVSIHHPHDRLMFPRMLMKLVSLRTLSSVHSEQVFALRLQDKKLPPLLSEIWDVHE
Outline: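 Heterodimer luciferase assay in COS-1 cells cotransfected with RXRα (0.5 μg), partner receptor (PPARγ or LXRα, 0.5 μg) and partner response element reporter (4.0 μg), plus SEAP. Compound (DMSO below 1%) was added with seeding at about 2.0 × 10⁴ cells/well, then 18 h at 37 °C, 5% CO2. Luciferase was normalized to SEAP. Triplicates, three runs.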

Mus musculus [7] = assay: Toxicity in ICR mouse assessed as weight gain at 30 mg/kg/day, po for 7 days relative to control; format: organism-based; set-up: route oral; conditions: in vivo, 168 h; outline: as §2
Rattus norvegicus [8] = assay: Toxicity in Sprague-Dawley rat assessed as change in weight of organs at 30 mg/kg, po for 28 days; format: organism-based; set-up: dose 30 mg/kg, route oral; conditions: in vivo, 672 h; outline: as §1
Mus musculus [9] = assay: Hepatotoxicity in ICR mouse assessed as increase in ALP level at 30 mg/kg, po for 7 days; format: toxicity, organism-based; set-up: dose 30 mg/kg, route oral; conditions: in vivo, 168 h; outline: as §2
Plasma = assay: Plasma concentration in ICR mouse at 30 mg/kg, po by HPLC analysis; format: ADME, organism-based; set-up: dose 30 mg/kg, route oral; conditions: read-out: Cp, in vivo
Outline: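 Six-week-old male ICR mice (n = 6−9) got a single oral 30 mg/kg dose in 1% ethanol/0.5% CMC in water, 10 mL/kg. Plasma was extracted with ethyl acetate and reconstituted in methanol. Reversed-phase HPLC (ODS-3, 40 °C, methanol:33.3 mM ammonium acetate pH 5.0 85:15, UV 280 nm), quantified against an authentic-compound calibration plot.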

[10] = biological target: T2, Retinoic acid receptor RXR-alpha (Homo sapiens, UniProt P19793); assay: Partial agonist activity at RXRalpha (unknown origin) expressed in COS1 cells after 18 hrs by luciferase reporter gene assay; format: cell-based, COS-1
T2 sequence (P19793 whole entry): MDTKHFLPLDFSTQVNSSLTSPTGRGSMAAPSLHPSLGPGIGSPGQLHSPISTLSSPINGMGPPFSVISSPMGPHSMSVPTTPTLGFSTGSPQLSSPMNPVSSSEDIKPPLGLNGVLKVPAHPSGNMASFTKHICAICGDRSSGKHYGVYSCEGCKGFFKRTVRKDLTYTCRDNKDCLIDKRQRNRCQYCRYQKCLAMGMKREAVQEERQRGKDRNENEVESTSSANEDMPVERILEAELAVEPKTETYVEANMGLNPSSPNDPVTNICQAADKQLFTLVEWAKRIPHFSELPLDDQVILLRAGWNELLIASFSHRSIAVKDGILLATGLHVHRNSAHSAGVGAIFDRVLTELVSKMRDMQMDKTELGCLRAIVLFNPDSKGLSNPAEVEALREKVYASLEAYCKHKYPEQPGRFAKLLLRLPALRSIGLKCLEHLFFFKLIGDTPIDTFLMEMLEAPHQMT
Outline: (§3)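 COS-1 cells in DMEM with 10% FBS at 37 °C, 5% CO2, transfected with RXRα, an RXR-response-element luciferase reporter and a SEAP background vector. Cells were seeded at about 2.0 × 10⁴ per well with compound (DMSO below 1%) for 18 h. Luciferase was normalized to SEAP and expressed relative to 1 μM reference RXR full agonist as 100%. EC50 came from full dose-response curves. Triplicates, at least three experiments.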

[11] = biological target: Retinoic acid receptor RXR-alpha/oxysterols receptor LXR-alpha (Homo sapiens) (UniProt P19793+Q13133); assay: Transactivation of LXRalpha/RXRalpha (unknown origin) by luciferase reporter gene assay relative to carba-T0901317; format: protein-complex assay
Outline: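 Heterodimer reporter in COS-1 cells co-transfected with RXRα (0.5 μg), partner receptor (LXRα for line 2, PPARγ for line 3; 0.5 μg), partner response element-luciferase (4.0 μg), and SEAP. Compound (DMSO below 1%) with ~2.0 × 10⁴ cells/well, 18 h, 37 °C; luciferase normalized to SEAP; triplicate, three runs.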

[12] = biological target: T3, Retinoic acid receptor RXR-alpha (Homo sapiens) (UniProt P19793); assay: Transactivation of RXRalpha (unknown origin) expressed in COS1 cells at 10 uM after 18 hrs by luciferase reporter gene assay relative to bexarotene; format: cell-based; conditions: COS-1; outline: as §3
T3 sequence (whole entry): T2 sequence (P19793 whole entry)

- Activity [6]: Active
- concentration (Plasma): > 6 µM
- EC50 [10]: 15 nM
- Activity [11]: Active
- Efficacy [12]: 71%
SMILES: Cc1cc2c(cc1-n1c(C(F)(F)F)nc3cc(C(=O)O)ccc31)C(C)(C)CCC2(C)C
- Activity (Mus musculus [1]): 0.2 mg/dL
- Activity (Rattus norvegicus [2]): Toxic
- Activity (Mus musculus [3]): 6.3 IU
- Activity (Mus musculus [4]): Non-toxic
- Activity (Mus musculus [5]): Toxic
- Activity (Mus musculus [7]): Non-toxic
- Activity (Rattus norvegicus [8]): Non-toxic
- Activity (Mus musculus [9]): Toxic
